Results: ChEMBL document CHEMBL3108734, “Identification of a new scaffold for hsp90 C-terminal inhibition” (ACS Med Chem Lett, 2014)
Activity calls are given as the source filed them. The rule behind the calls is not given here.

Key:
[1] = target: Heat shock protein HSP 90-beta (Homo sapiens) (UniProt P08238); assay: Inhibition of HSP90 in human MCF7 cells assessed as degradation of p-Akt at 1 to 10 uM after 24 hrs by Western blotting analysis; type: cell-based
In short: (§1)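 MCF-7 breast cancer cells were treated with compound at the concentrations shown, then lysed. Lysates were analysed by Western blot for the Hsp90-dependent clients Her2, Raf-1 and p-Akt, with actin as the Hsp90-independent control. Geldanamycin (0.5 μM) served as positive control and DMSO as negative control.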

[2] = target: Heat shock protein HSP 90-beta (Homo sapiens) (UniProt P08238); assay: Inhibition of HSP90 in human MCF7 cells assessed as degradation of Raf-1 at 1 to 10 uM after 24 hrs by Western blotting analysis; type: cell-based; in short: as §1
[3] = target: Heat shock protein HSP 90-beta (Homo sapiens) (UniProt P08238); assay: Inhibition of HSP90 in human MCF7 cells assessed as degradation of Her-2 at 1 to 10 uM after 24 hrs by Western blotting analysis; type: cell-based; in short: as §1
MCF7 = assay: Antiproliferative activity against human MCF7 cells after 72 hrs by MTS assay; type: functional, cell-based; details: MCF7, 72 h
In short: (§2)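 IC50 values for growth inhibition were derived from assays run in triplicate. Values are mean ± standard deviation of at least two separate experiments.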

[4] = Antiproliferative activity against human SKBR3 cells after 72 hrs by MTS assay; type: functional, cell-based; details: SK-BR-3, 72 h; in short: as §2
[5] = target: Heat shock protein HSP 90-beta (Homo sapiens) (UniProt P08238); assay: Inhibition of HSP90 in human MCF7 cells assessed as degradation of p-Akt after 24 hrs by Western blotting analysis; type: cell-based; in short: as §1
[6] = target: Heat shock protein HSP 90-beta (Homo sapiens) (UniProt P08238); assay: Inhibition of HSP90 in human MCF7 cells assessed as degradation of Raf-1 after 24 hrs by Western blotting analysis; type: cell-based; in short: as §1
[7] = target: Heat shock protein HSP 90-beta (Homo sapiens) (UniProt P08238); assay: Inhibition of HSP90 in human MCF7 cells assessed as degradation of Her-2 after 24 hrs by Western blotting analysis; type: cell-based; in short: as §1

Heat shock protein HSP 90-beta (Homo sapiens), sequence (P08238 whole entry): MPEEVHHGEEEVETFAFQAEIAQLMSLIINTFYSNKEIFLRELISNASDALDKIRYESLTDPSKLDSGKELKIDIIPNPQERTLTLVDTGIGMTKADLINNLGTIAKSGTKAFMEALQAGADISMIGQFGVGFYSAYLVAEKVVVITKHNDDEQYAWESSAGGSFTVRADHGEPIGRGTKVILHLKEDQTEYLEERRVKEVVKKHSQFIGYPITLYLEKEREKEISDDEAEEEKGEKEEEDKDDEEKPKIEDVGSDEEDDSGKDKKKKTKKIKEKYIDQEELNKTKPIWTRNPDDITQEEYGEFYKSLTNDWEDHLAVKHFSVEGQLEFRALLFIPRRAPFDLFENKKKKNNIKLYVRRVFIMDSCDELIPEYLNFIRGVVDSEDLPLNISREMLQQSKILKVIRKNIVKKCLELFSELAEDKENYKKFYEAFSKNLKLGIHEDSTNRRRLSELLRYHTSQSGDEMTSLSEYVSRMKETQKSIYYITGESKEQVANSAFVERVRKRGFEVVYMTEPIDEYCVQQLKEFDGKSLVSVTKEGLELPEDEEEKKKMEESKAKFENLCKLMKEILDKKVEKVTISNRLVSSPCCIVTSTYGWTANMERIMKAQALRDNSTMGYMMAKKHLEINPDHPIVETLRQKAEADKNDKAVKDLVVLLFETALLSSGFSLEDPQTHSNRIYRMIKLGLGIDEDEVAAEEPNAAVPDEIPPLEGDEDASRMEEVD

Row | IC50 (MCF7) [µM] | SMILES | IC50 [4] [µM] | other results
1 | 5.52 | COc1ccc(C(=O)Nc2cccc(-c3ccc(OC4CCN(C)CC4)cc3)c2)cc1 | 10.1 | –
2 | 3.92 | Cc1ccc(C(=O)Nc2cccc(-c3ccc(OC4CCN(C)CC4)cc3)c2)cc1 | 5.27 | –
3 | 12 | CN1CCC(Oc2ccc(-c3cccc(NC(=O)c4ccccc4)c3)cc2)CC1 | 18.9 | –
4 | 0.88 | CN1CCC(Oc2ccc(-c3cccc(NC(=O)c4ccc(Br)cc4)c3)cc2)CC1 | 1.94 | inhibition [5]: Dose-dependent effect; inhibition [6]: Dose-dependent effect; inhibition [7]: Dose-dependent effect
5 | 2.23 | CN1CCC(Oc2ccc(-c3cccc(NC(=O)c4ccc(Cl)cc4)c3)cc2)CC1 | 3.63 | –
6 | 7.73 | Cc1cccc(C(=O)Nc2cccc(-c3ccc(OC4CCN(C)CC4)cc3)c2)c1 | 11.4 | –
7 | 3.45 | CN1CCC(Oc2ccc(-c3cccc(NC(=O)c4ccc(C(C)(C)C)cc4)c3)cc2)CC1 | 1.51 | –
8 | 2.11 | CN1CCC(Oc2ccc(-c3cccc(NC(=O)c4cccc(Cl)c4)c3)cc2)CC1 | 4.29 | –

Continued, molecule first:

Row | SMILES | IC50 (MCF7) [µM] | IC50 [4] [µM] | other results
9 | CC(C)=CCc1cc(C(=O)Nc2cccc(-c3ccc(OC4CCN(C)CC4)cc3)c2)ccc1O | 2.21 | 2.94 | inhibition [1]: Active; inhibition [2]: Active; inhibition [3]: Active
10 | CN1CCC(Oc2ccc(-c3cccc(NC(=O)c4cc(Cl)cc(Cl)c4)c3)cc2)CC1 | 3.72 | 4.23 | –
11 | COc1cccc(C(=O)Nc2cccc(-c3ccc(OC4CCN(C)CC4)cc3)c2)c1 | 4.5 | 8.36 | –
12 | COc1cccc(-c2cc(C(=O)Nc3cccc(-c4ccc(OC5CCN(C)CC5)cc4)c3)ccc2OC)c1 | 2.71 | 3.47 | –
13 | CN1CCC(Oc2ccc(-c3cccc(NC(=O)c4ccc(Cl)cc4Cl)c3)cc2)CC1 | 3.93 | 5.91 | –
14 | CN1CCC(Oc2ccc(-c3cccc(NC(=O)c4ccc(Cl)c(Cl)c4)c3)cc2)CC1 | 2.17 | 2.24 | –
15 | CN1CCC(Oc2ccc(-c3cccc(NC(=O)c4ccc5ccccc5c4)c3)cc2)CC1 | 1.66 | 2.09 | –
16 | CC(=O)Oc1ccc(C(=O)Nc2cccc(-c3ccc(OC4CCN(C)CC4)cc3)c2)cc1CC=C(C)C | 1.45 | 3.65 | –
17 | CN1CCC(Oc2ccc(-c3cccc(NC(=O)c4ccccc4Cl)c3)cc2)CC1 | 5.17 | 7.87 | –
18 | CO[C@@H]1[C@@H](OC(N)=O)[C@@H](O)[C@H](Oc2ccc3c(O)c(NC(=O)c4ccc(O)c(CC=C(C)C)c4)c(=O)oc3c2C)OC1(C)C [NOVOBIOCIN] | – | 700 | –
19 | CN1CCC(Oc2ccc(-c3cccc(NC(=O)c4cccc5ccccc45)c3)cc2)CC1 | 1.1 | 1.64 | –
